Published values pooled from the literature.
Lines come from different studies, so protocols differ.
Target: Serine/threonine-protein kinase PAK 2 (PAK2, Homo sapiens, UniProt Q13177)

| SMILES | read-out | action | method | tested at | notes | quantity | value |
| --- | --- | --- | --- | --- | --- | --- | --- |
| CN1CCN(C(=O)c2ccc(NC(=O)Nc3ccc(N(C)c4ccnc(Nc5ccc(CS(C)(=O)=O)cc5)n4)cc3)cc2)CC1 | binding | – | – | 1 µM | – | remaining binding | 50% |
| COc1ccc2oc(-c3ccc4nc(N)oc4c3)c/c(=N\c3ccccc3NC(=O)CCN)c2c1 | binding | – | – | 1 µM | – | remaining binding | 98% |
| CO[C@@H]1[C@H](N(C)C(=O)c2ccccc2)C[C@H]2O[C@]1(C)n1c3ccccc3c3c4c(c5c6ccccc6n2c5c31)C(=O)NC4 | enzyme activity | inhibitor | – | 1 µM | – | inhibition | 28% |
| N#Cc1ccc(NC(=O)Nc2ccccc2)cc1 | cell-free assay | – | competition with immobilised ligand | 25 µM | – | remaining binding | 82% |
| Cc1cc(O)c(-c2ccc([C@@H](C)CN(C)C)cc2)c2c1[nH]c(=O)c1sccc12 | cell-free assay | inhibitor | – | 0.1 µM | lysate | inhibition | -5.59% |
| C1=C/COCc2cc(ccc2OCCN2CCCC2)Nc2nccc(n2)-c2cccc(c2)COC/1 | binding | – | – | 0.1 µM | – | remaining binding | 94% |
| CCCCC(=O)Nc1ccc(-c2ccc3ncn(CCC)c(=O)c3c2)cn1 | binding | – | competition with immobilised ligand | 0.5 µM | – | remaining binding | 91% |
| C#Cc1cnc(Nc2ccnc(CO)c2)nc1Nc1ccccc1S(C)(=O)=NC#N (stereo not shown) | cell-free assay | – | – | 1 µM | – | remaining signal | 48% |
| C[C@H]1CC[C@H](n2c3cnccc3c3cnc(Nc4ccc5c(n4)CCN(C(=O)CO)C5)nc32)CC1 | cell-free assay | – | – | 1 µM | – | remaining signal | 76% |
| C=CC(=O)N1CCC([C@@H]2CCNc3c(C(N)=O)c(-c4ccc(Oc5ccccc5)cc4)nn32)CC1 | enzyme activity | inhibitor | – | 1 µM | – | inhibition | 23% |
